Reference: PubChem BioAssay
Activity calls are given as the source filed them.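 How the source made its calls, unless noted: active means visually confirmed hit in the image check and inhibition above 20%; inconclusive means visually confirmed hit but inhibition not above 20%; inactive means no visual hit in the image check.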

Tests used:
[1] = inhibitors of TNFa-induced NFkB p65 translocation, primary screen, imaging, HUVEC, MLSMR starter and 10KST1 sets (AID 438;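 active means inhibition above 20% together with a positive visual image hit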;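 further: compound added about 3h40 before a 20 min TNFalpha stimulation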;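 on inhibition: signal is the nuclear over cytoplasmic p65 intensity ratio per well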); conditions: HUVEC TNFa-induced p65 nuclear translocation; cell count: measured here: nuclei count (cytotoxicity indicator), at 2.08 µM; inhibition: at 2 µM, stronger effect = higher value, 0% TNFa-plus-vehicle, 100% no-TNFa wells
[2] = endothelial E-selectin expression blockers – imaging, HUVEC, immunofluorescence, MLSMR starter and 10KST1 sets, primary screen (AID 487); conditions: HUVEC TNFalpha-induced E-selectin immunofluorescence imaging, at 2 µM; inhibition: stronger effect = higher value; nuclei count: measured here: cell number, toxicity;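 on inhibition: signal is fraction of cell area covered by stained E-selectin grains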;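 on nuclei count: 100% = median nuclei count of all wells on the same plate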
[3] = Primary imaging screen for DUSP6 inhibitors that restore phospho-Erk in transfected HeLa cells, chemical complementation (AID 609;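 active means compounds giving at least 50% inhibition in the cell-based MKP-3 phosphatase rescue imaging test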;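 on inhibition: phospho-Erk level distribution per well compared with pooled transfected vehicle control wells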); conditions: HeLa MKP-3 transfected, phospho-Erk imaging KS statistic, at 10 µM, cells stimulated with TPA for 15 min
[4] = target: Dual specificity protein phosphatase 6 (Homo sapiens) (UniProt Q16828); experiment: as above; conditions: HeLa MKP-3 transfected, phospho-Erk imaging KS statistic; at 10 µM; stronger effect = higher value; cells stimulated with TPA for 15 min
[5] = target: Voltage-gated potassium channel subunit beta-2 (Rattus norvegicus) (UniProt P62483); experiment: inhibitors of rat Kvbeta2 reductase activity – biochemical, NADPH fluorescence, primary screen (AID 622;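 active means fluorescence slope higher than the sample average by over 3 SD, cut at about -0.22 in these data, passing the limit was not always enough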;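 further: slope of raw intensity against log time taken from 70 to 1610 s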); conditions: recombinant KvBeta, 4-cyanobenzaldehyde reduction, at 10 µM, stronger effect = higher value
[6] = target: Voltage-gated potassium channel subunit beta-2 (Rattus norvegicus) (UniProt P62483); experiment: enhancers of rat Kvbeta2 NADPH turnover – biochemical, NADPH fluorescence, primary screen (AID 623;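 active means NADPH fluorescence slope more negative than the mean of all samples by about 3 SD, 99.7% confidence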;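 further: fluorescence intensity change per second fitted from 20 to 320 s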); conditions: Recombinant KvBeta, NADPH fluorescence decrease slope, 10 min; at 10 µM; stronger effect = lower value
[7] = target: Alpha-2C adrenergic receptor (Homo sapiens) (UniProt P18825); experiment: compounds altering alpha2C-coupled GIRK flux – cell-based, HEK293 alpha2C/GIRK1/2, thallium flux, primary screen (AID 624;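 active means fluorescence slope after compound addition differing from the mean of all screened samples at 99.7% confidence, in either direction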;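 further: slope of fluorescence ratio to pre-addition baseline per second over 15 to 24 s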); conditions: thallium flux BTC fluorescence, at 10 µM, actives lie on both sides
[8] = loss of swimming-algae plug formation – whole organism, Chlamydomonas reinhardtii, WT vs cilia-less mutant, absorbance, 96-well, primary screen (AID 463189;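 active means inhibition at or above 50% relative to wild type and mutant plate controls; inactive means inhibition below 50%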;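 further: 0% = wild type cc124 cells in DMSO and 100% = ciliumless bld1 mutant cells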); conditions: Chlamydomonas reinhardtii gravitaxis, OD600 absorbance, 2 days; at 10 µM; stronger effect = higher value
[9] = inhibitors of larval lipid processing in zebrafish, primary screen, whole organism, PED6 fluorescence, gall bladder and intestine (AID 686;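 active means a full or partial loss of lipid-probe fluorescence in the fish gall bladder, intestine or both, judged by eye; inactive means no fluorescence loss, or compound toxic to the fish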;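 further: larvae 5 to 7 days old with five fish per well; signal comes from phospholipase A2 cleavage of quenched PED6 carried via bile; overnight exposure to compound and PED6 before scoring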); conditions: Zebrafish larvae PED6 lipid processing, fluorescence scoring; screened at 20 µM (by protocol)
In short: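 Test system – live zebrafish larvae aged 5-7 days, whole organism · Buffer or medium – E3 fish medium · Reagent – quenched phospholipase substrate PED6, 100 nM final, ingested by larvae · Doses – 20 µM single dose · Incubation – overnight compound and PED6 incubation · Technique – visual fluorescence microscopy scoring of gall bladder, gut · Read-out basis – visual per-well fluorescence inhibition score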

[10] = measured here: cell density z-score
[11] = measured here: nuclear c-Myc green intensity z-score
[12] = measured here: nuclear pErk red intensity z-score, stronger effect = higher value

Dual specificity protein phosphatase 6 (Homo sapiens), sequence (Q16828 whole entry, looked up): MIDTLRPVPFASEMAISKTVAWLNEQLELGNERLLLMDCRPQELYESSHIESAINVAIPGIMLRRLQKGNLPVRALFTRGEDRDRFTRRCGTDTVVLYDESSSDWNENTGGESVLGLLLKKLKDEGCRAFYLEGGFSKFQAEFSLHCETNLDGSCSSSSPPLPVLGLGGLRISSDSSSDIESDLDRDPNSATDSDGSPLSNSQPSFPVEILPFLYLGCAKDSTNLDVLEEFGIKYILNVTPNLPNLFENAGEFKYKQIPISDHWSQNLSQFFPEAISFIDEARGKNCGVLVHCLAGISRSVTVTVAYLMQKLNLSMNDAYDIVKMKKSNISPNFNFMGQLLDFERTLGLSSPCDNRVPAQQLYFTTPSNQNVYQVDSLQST
Alpha-2C adrenergic receptor (Homo sapiens), sequence (P18825 whole entry, looked up): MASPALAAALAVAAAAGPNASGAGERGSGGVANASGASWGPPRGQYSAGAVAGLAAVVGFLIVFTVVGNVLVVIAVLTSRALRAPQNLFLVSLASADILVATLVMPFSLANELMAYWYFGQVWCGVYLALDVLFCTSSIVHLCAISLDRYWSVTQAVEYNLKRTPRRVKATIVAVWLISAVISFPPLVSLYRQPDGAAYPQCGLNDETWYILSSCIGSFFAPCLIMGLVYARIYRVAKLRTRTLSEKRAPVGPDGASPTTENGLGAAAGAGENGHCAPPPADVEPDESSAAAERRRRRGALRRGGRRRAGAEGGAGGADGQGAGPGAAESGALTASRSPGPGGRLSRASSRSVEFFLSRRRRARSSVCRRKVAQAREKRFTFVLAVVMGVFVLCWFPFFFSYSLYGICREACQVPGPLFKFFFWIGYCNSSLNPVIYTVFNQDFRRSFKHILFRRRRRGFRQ
Voltage-gated potassium channel subunit beta-2 (Rattus norvegicus), sequence (P62483 whole entry, looked up): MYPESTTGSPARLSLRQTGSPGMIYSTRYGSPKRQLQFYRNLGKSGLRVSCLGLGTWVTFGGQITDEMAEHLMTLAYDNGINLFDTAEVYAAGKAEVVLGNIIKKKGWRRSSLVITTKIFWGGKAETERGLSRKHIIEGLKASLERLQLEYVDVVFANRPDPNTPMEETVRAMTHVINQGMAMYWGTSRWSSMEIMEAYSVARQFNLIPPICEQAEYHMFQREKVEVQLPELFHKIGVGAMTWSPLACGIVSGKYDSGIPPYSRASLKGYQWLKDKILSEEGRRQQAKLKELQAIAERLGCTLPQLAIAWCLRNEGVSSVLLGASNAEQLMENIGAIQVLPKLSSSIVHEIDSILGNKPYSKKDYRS

Row | SMILES | cell count [1] | inhibition [1] | inhibition [2] | nuclei count [2] [%] | z-score [3, 10] | z-score [3, 11] | z-score [3, 12] | inhibition [4] | fluorescence slope [5] | NADPH fluorescence slope [6] | slope [7] | inhibition [8] | outcome [9]
1 | CC(=O)Nc1n[nH]c(S(=O)(=O)Cc2ccc(Cl)cc2Cl)n1 | 384 | 7.4% (inactive) | 5.6% (inactive) | 144 | -0.283 | -0.511 | -0.141 | -7.01% (inactive) | -0.401 (inactive) | -0.000133 (inactive) | 0.00491 (inactive) | 16.4% (inactive) | –
2 | CCCc1cc(=O)oc2c(CN3CCN(C)CC3)c(O)c(Cl)cc12 | 332 | 1.4% (inactive) | 4.8% (inactive) | 163 | 1.29 | -0.833 | -1.37 | 1.6e-07% (inactive) | -0.229 (inactive) | -1.7e-05 (inactive) | 0.00587 (inactive) | -8.3% (inactive) | –
3 | N#C/C(=C\N1CCN(Cc2ccc3c(c2)OCO3)CC1)c1nc2ccccc2s1 | 359 | -3.7% (inactive) | -122% (inactive) | 170 | -0.883 | 0.284 | 0.578 | -14% (inactive) | -0.428 (inactive) | -0.000152 (inactive) | 0.00144 (inactive) | 100% (active) | –
4 | CCOC(=O)c1cc2c(=O)n3ccccc3nc2n(Cc2ccccc2Cl)c1=N | 339 | 0.5% (inactive) | -3.3% (inactive) | 161 | -0.704 | 0.973 | 1.09 | -1.75% (inactive) | -0.39 (inactive) | -0.000121 (inactive) | 0.00529 (inactive) | 12.4% (inactive) | –
5 | Cc1cccc(N(Cc2cc3ccccc3[nH]c2=O)C(=O)c2ccco2)c1C | 391 | -8.8% (inactive) | -117% (inactive) | 150 | 0.27 | -0.684 | -0.0595 | 12.3% (inactive) | -0.439 (inactive) | -0.000168 (inactive) | 0.00782 (inactive) | 22.4% (inactive) | –
6 | COC(=O)c1ccc(C2/C(=C(/O)c3ccc(OC)cc3)C(=O)C(=O)N2c2cc(C)on2)cc1 (centres undefined) | 311 | -11.6% (inactive) | -76.7% (inactive) | 138 | 0.558 | -1.16 | -1.06 | 1.6e-07% (inactive) | -0.466 (inactive) | -5.4e-05 (inactive) | 0.00772 (inactive) | -6.24% (inactive) | –
7 | Cn1ncc2nnn(-c3ccccc3)c(=O)c21 | 492 | -0.2% (inactive) | -10.3% (inactive) | 107 | -0.32 | 1.71 | -1.2 | -1.12% (inactive) | -0.497 (inactive) | -0.000269 (inactive) | 0.00475 (inactive) | -10.6% (inactive) | inactive
8 | CCOP(=O)(c1ccccc1)C1(C#N)CCCC1 (centres undefined) | 492 | -9.6% (inactive) | -215% (inactive) | 150 | -1.11 | -1.86 | 0.943 | -3.98% (inactive) | -0.513 (inactive) | -0.000169 (inactive) | 0.00467 (inactive) | 4.97% (inactive) | inactive; toxic
9 | COc1ccccc1-c1nn2c(-c3ccc(C(C)(C)C)cc3)nnc2s1 | 509 | -5.2% (inactive) | -76.5% (inactive) | 110 | -0.995 | -1.37 | -0.665 | -7.86% (inactive) | -0.42 (inactive) | -3.3e-05 (inactive) | 0.0128 (inactive) | 19.8% (inactive) | inactive
10 | COc1ccc(N2CCN(C3CC(=O)NC3=O)CC2)cc1 (centres undefined) | 540 | -26.9% (inactive) | -161% (inactive) | 176 | 0.114 | -0.641 | -1.94 | 9.82% (inactive) | -0.548 (inactive) | -4.7e-05 (inactive) | 0.00484 (inactive) | 5.23% (inactive) | inactive
